Source: ChEMBL document CHEMBL3745642, “Structure-Activity Relationships of Novel Tryptamine-Based Inhibitors of Bacterial Transglycosylase” (J Med Chem, 2015)
Active and inactive are the calls of the source. No cut-off for these calls is given here.

Assays:
[1] = test system: Escherichia coli; assay: Inhibition of transglycosylase activity of Escherichia coli PBP1b assessed as remaining activity at 500 uM incubated for 30 mins by continous fluorescence assay
Procedure, shortened: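 Continuous fluorescence TG assay at 30 °C with purified E. coli PBP1b (100 nM) and dansyl-lipid II (10 µM) plus 1 U muramidase (Cellosyl). Fluorescence (ex 355/em 536 nm) read for 30 min. Relative activity measured with compound at 500 µM.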

[2] = Inhibition of transglycosylase activity of Escherichia coli PBP1b incubated for 30 mins by continous fluorescence assay
[3] = test system: Staphylococcus aureus; assay: Antibacterial activity against Staphylococcus aureus ATCC 25923 assessed as no visual turbidity by broth microdilution method; type: functional
Procedure, shortened: (§1)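 Mueller-Hinton broth microdilution per EUCAST/CLSI, 200 µL final volume. Compounds taken from 10 mg/mL DMSO stocks and diluted 20-fold in broth just before use. Inoculum was colonies from overnight plates, adjusted to 0.5 McFarland (about 1.10^8 CFU/mL) in 0.085% NaCl, then diluted 100-fold in broth. MIC was the lowest dilution with no visible turbidity.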

[4] = test system: Escherichia coli; assay: Antibacterial activity against Escherichia coli ATCC 8739 assessed as no visual turbidity by broth microdilution method; type: functional
Procedure, shortened: (§2)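 Broth microdilution in Mueller-Hinton broth following the EUCAST/CLSI procedure. Compounds were made as 10 mg/mL DMSO stocks, diluted 20-fold in broth just before use. Inoculum: colonies suspended to 0.5 McFarland (~1×10^8 CFU/mL) in 0.085% NaCl, then diluted 100-fold in broth. MIC is the lowest dilution with no visible turbidity.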

[5] = test system: Staphylococcus aureus; assay: Antibacterial activity against methicillin-resistant Staphylococcus aureus ATCC 43300 assessed as no visual turbidity by broth microdilution method; type: functional; procedure, shortened: as §1
[6] = test system: Enterococcus faecium; assay: Antibacterial activity against Enterococcus faecium ATCC 19434 assessed as no visual turbidity by broth microdilution method; type: functional; procedure, shortened: as §2
[7] = test system: HEK293; assay: Cytotoxicity against HEK293 cells assessed as reduction in cell viability at 8 ug/ml after 24 hrs by MTS assay; type: cell-based; conditions: human, hek293, 24 h
Procedure, shortened: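 HEK293 cells grown in DMEM with 10% FBS, 2 mM glutamine and penicillin/streptomycin at 37 °C, 5% CO2. Cells seeded at 2×10^4 per well and allowed to adhere 24 h. Compound added at 8 µg/mL final from an 8 mg/mL DMSO stock, with vehicle controls, in triplicate for 24 h. Metabolic activity read by MTS (CellTiter 96 AQueous One).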

[8] = Binding affinity to lipid2 in carboxyfluorescein loaded DOPC large unilamellar vesicle assessed as inhibition of nisin-induced carboxyfluorescein leakage at 3 uM preincubated for 2 mins followed by nisin addition measured after 50 secs
Procedure, shortened: (§3)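 DOPC LUVs (200-nm extrusion) containing 0.1 mol% lipid II and loaded with 50 mM CF, used at 20 µM lipid in 10 mM Tris, 150 mM NaCl, pH 7.5. Compound (from 1 mM DMSO stock) preincubated 2 min, then 20 nM nisin added. Leakage read at ex 492/em 516 nm and normalized to Triton X-100 total release. Residual nisin activity at 50 s is expressed relative to a no-compound control; run in triplicate.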

[9] = Binding affinity to lipid2 in carboxyfluorescein loaded DOPC large unilamellar vesicle assessed as inhibition of nisin-induced carboxyfluorescein leakage at 1.5 uM preincubated for 2 mins followed by nisin addition measured after 50 secs; procedure, shortened: as §3
[10] = molecular target: T1, Penicillin-binding protein 2 (Staphylococcus aureus, UniProt Q53729); assay: Inhibition of Staphylococcus aureus PBP2 transglycosylase activity after 30 mins by continous fluorescence assay
T1 sequence (Q53729 whole entry): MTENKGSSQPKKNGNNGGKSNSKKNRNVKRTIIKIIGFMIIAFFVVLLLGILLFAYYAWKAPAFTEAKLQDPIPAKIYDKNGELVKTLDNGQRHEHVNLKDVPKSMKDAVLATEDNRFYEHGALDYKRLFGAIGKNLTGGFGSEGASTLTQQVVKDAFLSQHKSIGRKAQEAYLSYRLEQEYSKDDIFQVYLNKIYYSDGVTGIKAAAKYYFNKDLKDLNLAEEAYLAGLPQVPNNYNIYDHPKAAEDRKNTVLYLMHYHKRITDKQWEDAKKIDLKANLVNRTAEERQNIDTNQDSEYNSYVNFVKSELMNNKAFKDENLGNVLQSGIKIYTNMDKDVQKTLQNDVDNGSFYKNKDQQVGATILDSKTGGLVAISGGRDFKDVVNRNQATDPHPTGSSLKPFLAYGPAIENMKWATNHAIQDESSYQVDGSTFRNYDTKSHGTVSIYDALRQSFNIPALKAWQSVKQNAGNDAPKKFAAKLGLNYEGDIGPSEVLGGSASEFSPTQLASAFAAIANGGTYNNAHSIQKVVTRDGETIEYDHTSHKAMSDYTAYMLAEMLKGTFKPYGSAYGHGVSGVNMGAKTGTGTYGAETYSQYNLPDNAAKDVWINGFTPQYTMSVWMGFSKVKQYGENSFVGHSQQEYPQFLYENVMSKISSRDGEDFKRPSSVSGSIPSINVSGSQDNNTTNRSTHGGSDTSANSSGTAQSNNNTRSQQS

[11] = Inhibition of Thermotoga maritima PBP1A transglycosylase activity after 30 mins by continous fluorescence assay
[12] = Inhibition of Enterococcus hirae PBP2 transglycosylase activity after 30 mins by continous fluorescence assay
[13] = Inhibition of Staphylococcus aureus mtgA after 30 mins by continous fluorescence assay

Row | SMILES | Activity [1] | IC50 [2] | MIC ([3]; read-out: MIC) | MIC [4] | MIC [5] | MIC [6] | also measured
1 | NCCc1cn(Cc2cccc(Cl)c2)c2ccccc12 | 54% | > 250 µM | 100 µM | 100 µM | 100 µM | 100 µM | 
2 | Cl.NCCc1cn(Cc2ccc(Cl)c(Cl)c2)c2ccccc12 | 15% | 103 µM | 45 µM | 45 µM | 45 µM | 11 µM | Activity [7]: Toxic
3 | COc1cccc(Cn2cc(CCNC(=N)N)c3ccccc32)c1 | 55% | > 250 µM | 73 µM | 73 µM | 146 µM | 293 µM | 
4 | COc1ccc2c(c1)c(CCNC(=N)N)c(C)n2Cc1ccc(Cl)c(Cl)c1.Cl | 4% | 39 µM | 9.1 µM | 72 µM | 9.1 µM | 9.1 µM | inhibition [8]: > 90%; Activity [7]: Non-toxic; Activity [9]: Active
5 | COc1ccc2c(c1)c(CCN)c(C)n2Cc1ccccc1 | 75% |  |  |  |  |  | 
6 | COc1ccc2c(c1)c(CCNC(=N)N)cn2Cc1ccc(Cl)c(Cl)c1.Cl | 9% | 50 µM | 19 µM | 37 µM | 19 µM | 19 µM | Activity [7]: Non-toxic; Activity [9]: Active
7 | Cl.N=C(N)NCCc1cn(Cc2ccc(Cl)c(Cl)c2)c2ccccc12 | 1% | 51 µM | 20 µM | 40 µM | 20 µM | 10 µM | Activity [7]: Non-toxic
8 | Cl.N=C(N)NCCc1cn(Cc2ccc(F)c(F)c2)c2ccccc12 | 10% | 97 µM | 44 µM | 44 µM | 88 µM | 88 µM | Activity [7]: Non-toxic
9 | COc1ccc(Cn2cc(CCNC(=N)N)c3ccccc32)cc1 | 67% |  |  |  |  |  | 
10 | N#Cc1cccc(Cn2cc(CCNC(=N)N)c3ccccc32)c1 | 79% |  |  |  |  |  | 
11 | COc1ccccc1Cn1cc(CCN)c2ccccc21 | 96% |  |  |  |  |  | 
12 | CSc1ccc2c(c1)c(CCN)c(C)n2Cc1ccc(Cl)c(Cl)c1 [listing 1 of 3 here] |  | 29 µM |  | 616 µM | 9.6 µM | 76 µM | MIC [3]: 16 µg/mL; Activity [7]: Toxic; IC50 [10]: 20.7 µM; IC50 [11]: 56 µM; IC50 [12]: 33 µM; IC50 [13]: 27 µM
13 | COc1ccc2c(c1)c(CCN)c(C)n2Cc1ccc(F)c(F)c1 | 28% | > 250 µM | 174 µM | 174 µM | 174 µM | 174 µM | 
14 | COc1ccc2c(c1)c(CCN)cn2Cc1ccc(C#N)cc1 | 105% |  |  |  |  |  | 
15 | N=C(N)NCCc1cn(Cc2ccc(F)cc2)c2ccccc12 | 42% | > 250 µM | 92 µM | 184 µM | 369 µM | 184 µM | 
16 | N=C(N)NCCc1cn(Cc2ccccc2)c2ccccc12 | 73% |  |  |  |  |  | 

Row | SMILES | Activity [1] | IC50 [2] | MIC ([3]; read-out: MIC) | MIC [4] | MIC [5] | MIC [6] | also measured
17 | CSc1ccc2c(c1)c(CCN)c(C)n2Cc1ccccc1 | 31% | > 250 µM | 92 µM | 369 µM | 184 µM | 92 µM | 
18 | N=C(N)NCCc1cn(Cc2cccc(Cl)c2)c2ccccc12 | 15% | 166 µM | 145 µM | 145 µM | 145 µM | 73 µM | 
19 | NCCc1cn(Cc2ccc(F)c(F)c2)c2ccccc12 | 62% | > 250 µM | 198 µM | 198 µM | 397 µM | 198 µM | 
20 | CSc1ccc2c(c1)c(CCN)c(C)n2Cc1ccc(Cl)c(Cl)c1 [listing 2 of 3 here] |  | 21 µM |  |  |  |  | 
21 | COc1ccccc1Cn1cc(CCNC(=N)N)c2ccccc21 | 29% | > 250 µM | 89 µM | > 356 µM | 89 µM | 44 µM | 
22 | COc1cccc(Cn2cc(CCN)c3ccccc32)c1 | 86% |  |  |  |  |  | 
23 | COc1ccc2c(c1)c(CCNC(=N)N)cn2Cc1ccc(F)c(F)c1 | 28% | > 250 µM | 81 µM | 81 µM | 162 µM | 324 µM | 
24 | COc1ccc(Cn2cc(CCN)c3ccccc32)cc1 | 80% |  |  |  |  |  | 
25 | NCCc1cn(Cc2ccccc2)c2ccccc12 | 93% |  |  |  |  |  | 
26 | COc1ccc2c(c1)c(CCN)c(C)n2Cc1ccc(C#N)cc1 | 118% |  |  |  |  |  | 
27 | CSc1ccc2c(c1)c(CCN)c(C)n2Cc1ccc(Cl)c(Cl)c1 [listing 3 of 3 here] | 1% |  |  |  |  |  | 
28 | N#Cc1cccc(Cn2cc(CCN)c3ccccc32)c1 | 94% |  |  |  |  |  | 
29 | COc1ccc2c(c1)c(CCN)cn2Cc1ccc(F)c(F)c1 | 88% |  |  |  |  |  | 
30 | NCCc1cn(Cc2ccc(F)cc2)c2ccccc12 | 97% |  |  |  |  |  | 
31 | COc1ccc2c(c1)c(CCN)cn2Cc1ccc(Cl)c(Cl)c1.Cl | 24% | 193 µM | 83 µM | 166 µM | 83 µM | 83 µM | Activity [7]: Toxic
32 | COc1ccc2c(c1)c(CCN)c(C)n2Cc1ccc(Cl)c(Cl)c1.Cl | 5% | 104 µM | 20 µM | 20 µM | 40 µM | 20 µM | Activity [7]: Toxic
